From ChEMBL document CHEMBL5608187, “Discovery of pyridoquinoxaline-based new P-gp inhibitors as coadjutant against Multi Drug Resistance in cancer” (Eur J Med Chem, 2024)
Active and inactive are the calls of the source. The rule behind the calls is not given here.

Tests used:
[1] = tested on: HCT-116 (Homo sapiens); assay: Coadjutant activity against multidrug resistance in human HCT-116 cells assessed as potentiation of cisplatin-induced cell growth inhibition at 0.25 to 4 uM incubated for 72 hrs in presence of 0.25 uM cisplatin by SiR-DNA/CellTox Green Dye based fluorescence analysis; details: dose 0.25-4 µM
[2] = tested on: HuP-T3; assay: Coadjutant activity against multidrug resistance in human HuP-T3 cells assessed as potentiation of cisplatin-induced cell growth inhibition at 0.25 to 4 uM incubated for 72 hrs in presence of 0.25 uM cisplatin by SiR-DNA/CellTox Green Dye based fluorescence analysis; type: functional; details: dose 0.25-4 µM
Method in brief: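 Cisplatin co-treatment, 72 h imaging growth assay (SiR-DNA nuclei minus CellTox Green dead cells, 500 cells/well, phenol-red-free medium). Combinations: inhibitor fixed with cisplatin 0.1–100 µM, or cisplatin fixed at 0.25 µM with inhibitor 0.25–4 µM. Three technical replicates, mean ± SD; two-tailed t-test.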

[3] = tested on: HT-29; assay: Cytotoxicity against human HT-29 cells assessed as inhibition of cell growth at 4 uM incubated for 72 hrs by SiR-DNA/CellTox Green Dye based fluorescence analysis; type: toxicity; details: ht-29, 72 h
Method in brief: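 Single-agent control at 4 µM, no anticancer drug. 500 cells/well with SiR-DNA and CellTox Green; imaged at addition and 72 h. Live count = total nuclei minus dead cells, expressed as percent growth. Three technical replicates.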

SMILES: O=C(Nc1ccccc1)c1ccccc1OCc1nc2cc3cccnc3cc2nc1COc1ccccc1C(=O)Nc1ccccc1
- Activity [1]: inactive
- Activity [2]: inactive
- Activity [3]: Non-Toxic
